Measured values of several laboratories.
Protocols differ between the studies behind these lines.

SMILES | cell line | assay | setting | IC50
COc1ccc(C=CC(=O)c2cccc([N+](=O)[O-])c2)cc1OC | J774 | cell growth or viability, MTT | 24 h | 25 µg/mL
Cc1ccc(-c2cc(-c3ccc4oc(=O)cc(C)c4c3O)nc(N)n2)cc1 | KB | cell growth or viability, MTT | 72 h | > 128 µg/mL
CC(C)C[C@H](NC(=O)[C@H](Cc1ccccc1)NC(=O)c1cnccn1)B(O)O | NCI-H1703 | cell growth or viability, ATP luminescence | – | 12 nM
CCCCC1=CC2C=CC=CC1C2C1CCCCC1=O (centres unmarked) | U-937 | cell growth or viability, flow cytometry | – | 35 nM
N=C(N)c1ccc(OCCCCCOc2ccc(C(=N)N)cc2)cc1 | J774 | cell growth or viability, resazurin | 48 h | 23800 nM
CCc1c2c(nc3ccc(OC(=O)N4CCC(N5CCCCC5)CC4)cc13)-c1cc3c(c(=O)n1C2)COC(=O)[C@]3(O)CC | HCCLM3 | cell growth or viability, MTT | 72 h | 33400 nM
Oc1ccc(Nc2nc(-c3ccc(Cl)cc3)cs2)cc1 | UACC-903 | cell growth or viability, MTS | 72 h | 33600 nM
COc1cc(-c2ncn(/C=C\C(=O)OC(C)C)n2)cc(C(F)(F)F)c1 | ML-2 | cell growth or viability | 72 h | 99 nM
COc1ccc(C=CC(=O)c2ccc(Cl)cc2Cl)cc1OC | J774 | cell growth or viability, MTT | 24 h | 6.25 µg/mL
COc1cccc2c1C(=O)c1c(O)c3c(c(O)c1C2=O)C[C@@](O)(C(=O)CO)C[C@@H]3O[C@H]1C[C@H](N)[C@H](O)[C@H](C)O1 | KB | cell growth or viability, neutral red | 48 h | 0.93 µg/mL
COc1cc(OC)c(/C=C/S(=O)(=O)Nc2ccc(OC)c(N)c2)c(OC)c1 | RF48 | cell growth or viability, trypan blue | 96 h | 4 nM
CCc1c2c(nc3ccc(OC(=O)N4CCC(N5CCCCC5)CC4)cc13)-c1cc3c(c(=O)n1C2)COC(=O)[C@]3(O)CC | KB | cell growth or viability, SRB | 72 h | 9800 nM
O=C(N/N=C/c1c(O)ccc2ccccc12)c1cc(-c2ccc3ccccc3c2)n[nH]1 | UACC-903 | cell growth or viability, MTS | 48 h | 10900 nM
Cc1cc(=O)oc2ccc(-c3cc(-c4cccc(Cl)c4)nc(N)n3)c(O)c12 | KB | cell growth or viability, MTT | 72 h | > 128 µg/mL
COc1ccccc1-c1c(C(F)(F)F)oc2cc(OC(=O)C(C)C)ccc2c1=O | human Neutrophil | cell migration, inhibitor | – | 200 nM
N#CCCCC1=CC2C=CC=CC1C2C1CCCCC1=O (centres unmarked) | U-937 | cell growth or viability, flow cytometry | – | 74 nM
COc1cc(Nc2nccc(-c3cnn4nc(OC)ccc34)n2)cc(C(F)(F)F)c1 | EFO-27 | cell growth or viability, ATP luminescence | – | 790 nM
CCOC(=O)Oc1ccc2c(=O)c(-c3ccccc3OC)c(C(F)(F)F)oc2c1 | human Neutrophil | cell migration, inhibitor | – | 1000 nM
O=C1CCCCC1C1C2C=CC=CC1C(CCN1C(=O)c3ccccc3C1=O)=C2 (centres unmarked) | U-937 | cell growth or viability, flow cytometry | – | 27 nM
O=C(Oc1ccc2c(=O)c(-c3ccccc3Cl)c(C(F)(F)F)oc2c1)c1cccs1 | human Neutrophil | cell migration, inhibitor | – | 80 nM
Cc1cc(=O)oc2ccc(-c3cc(-c4cccc([N+](=O)[O-])c4)nc(N)n3)c(O)c12 | KB | cell growth or viability, MTT | 72 h | 63.6 µg/mL
CCc1cc2c(=O)c(-c3nc4ccccc4n3C)c(C)oc2cc1OC(C)=O | human Neutrophil | cell migration, inhibitor | – | 27 nM
CC[C@@H](C)[C@H](N)C(=O)N1Cc2ccccc2C1 | U-937 | cell growth or viability, ATP luminescence | 48 h | > 60000 nM
Cc1cc(=O)oc2ccc(-c3cc(-c4ccc(Br)cc4)nc(N)n3)c(O)c12 | KB | cell growth or viability, MTT | 72 h | > 128 µg/mL
O=C1CCCCC1C1C2C=CC=CC1/C(=C/Cc1ccccc1)C2 (centres unmarked) | U-937 | cell growth or viability, flow cytometry | – | 59 nM
O=C(Oc1ccc2c(=O)c(-c3ccccc3)c(C(F)(F)F)oc2c1)c1cccs1 | human Neutrophil | cell migration, inhibitor | – | 640 nM
CC(C)(C)SCCCC1=CC2C=CC=CC1C2C1CCCCC1=O (centres unmarked) | U-937 | cell growth or viability, flow cytometry | – | 61 nM
Cc1oc2cc(OC(=O)c3ccco3)ccc2c(=O)c1-c1nc2ccccc2n1C | human Neutrophil | cell migration, inhibitor | – | 410 nM
NCC(=O)O | HFF | cell growth or viability, MTT | 48 h | 252000 nM
